Results: ChEMBL document CHEMBL5344461, “ZX703: A Small-Molecule Degrader of GPX4 Inducing Ferroptosis in Human Cancer Cells” (ACS Med Chem Lett, 2024)
Active and inactive are the calls of the source. The calls are words filed in the database; no cut-off is given here.

Key:
HT-1080 [1] = assay: Antiproliferative activity against human HT-1080 cells assessed as inhibition of cell growth incubated for 24 hrs by CCK-8 assay; assay type: functional, cell-based; details: for IC50: HT-1080, 24 h
In short: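 HT1080 cells exposed to compound for 24 h; viability read by CCK-8; IC50 from growth inhibition.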

[2] = target: T1, von Hippel-Lindau disease tumor suppressor/Phospholipid hydroperoxide glutathione peroxidase GPX4 (Homo sapiens) (UniProt P40337+P36969); assay: PROTAC activity at VHL/GPX4 in human HT-1080 cells assessed as induction of protein degradation at 0.2 uM measured after 12 hrs by Western blot analysis relative to control; assay type: cell-based
In short: (§1)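 Time course in HT1080 cells at 0.2 μM compound. GPX4 detected by Western blot. Band density was quantified by gray-scale densitometry and normalized to GAPDH.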

[3] = target: T1, von Hippel-Lindau disease tumor suppressor/Phospholipid hydroperoxide glutathione peroxidase GPX4 (Homo sapiens); assay: PROTAC activity at VHL/GPX4 in human HT-1080 cells assessed as induction of protein degradation at 0.2 uM incubated for 12 hrs in presence of MG132 and chloroquine by Western blot analysis; assay type: cell-based
In short: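 HT1080 cells treated 12 h with degrader alongside MG132 (0.3 μM) and chloroquine (50 μM); chloroquine given as pretreatment. GPX4 detected by Western blot, band density quantified by gray-scale analysis.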

[4] = target: T1, von Hippel-Lindau disease tumor suppressor/Phospholipid hydroperoxide glutathione peroxidase GPX4 (Homo sapiens); assay: PROTAC activity at VHL/GPX4 in human HT-1080 cells assessed as induction of protein degradation at 0.2 uM measured after 6 hrs by Western blot analysis relative to control; assay type: cell-based; in short: as §1
[5] = target: T1, von Hippel-Lindau disease tumor suppressor/Phospholipid hydroperoxide glutathione peroxidase GPX4 (Homo sapiens); assay: (§2) PROTAC activity at VHL/GPX4 in human HT-1080 cells assessed as induction of protein degradation by Western blot analysis; assay type: cell-based
[6] = target: von Hippel-Lindau disease tumor suppressor/Phospholipid hydroperoxide glutathione peroxidase GPX4 (Homo sapiens, UniProt P36969+P40337); assay: as §2; assay type: cell-based
[7] = target: T1, von Hippel-Lindau disease tumor suppressor/Phospholipid hydroperoxide glutathione peroxidase GPX4 (Homo sapiens); assay: PROTAC activity at VHL/GPX4 in human HT-1080 cells assessed as induction of protein degradation at 0.2 uM measured for 24 hrs by Western blot analysis; assay type: cell-based; in short: as §1
[8] = target: T1, von Hippel-Lindau disease tumor suppressor/Phospholipid hydroperoxide glutathione peroxidase GPX4 (Homo sapiens); assay: PROTAC activity at VHL/GPX4 in human HT-1080 cells assessed as induction of protein degradation by measuring maximal degradation at 0.06 to 5 uM by Western blot analysis relative to control; assay type: cell-based; details: dose 0.06-5 µM
HT-1080 [9] = assay: Induction of ROS accumulation in human HT-1080 cells incubated for 12 hrs by DCFH-DA staining based flow cytometry analysis; assay type: functional, cell-based; details: dose 0.25-1 µM
In short: (§3)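 HT1080 cells loaded with 10 μM DCFH-DA, then treated 12 h with compound at various concentrations; intracellular ROS measured by flow cytometry. For the rescue arm, cells were pretreated 2 h with ferroptosis inhibitor Fer-1 (5 μM) and kept in its presence.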

HT-1080 [10] = assay: Induction of ROS accumulation in human HT-1080 cells at 1 uM pretreated with ferroptosis inhibitor, Fer-1 for 2 hrs followed by compound addition and further incubated for 12 hrs by DCFH-DA staining based flow cytometry analysis; assay type: functional, cell-based; in short: as §3
[11] = target: Protein cereblon/Phospholipid hydroperoxide glutathione peroxidase GPX4 (Homo sapiens, UniProt P36969+Q96SW2); assay: PROTAC activity at CRBN/GPX4 (unknown origin); assay type: protein assay
Chain of Protein cereblon/Phospholipid hydroperoxide glutathione peroxidase GPX4 (Q96SW2 whole entry): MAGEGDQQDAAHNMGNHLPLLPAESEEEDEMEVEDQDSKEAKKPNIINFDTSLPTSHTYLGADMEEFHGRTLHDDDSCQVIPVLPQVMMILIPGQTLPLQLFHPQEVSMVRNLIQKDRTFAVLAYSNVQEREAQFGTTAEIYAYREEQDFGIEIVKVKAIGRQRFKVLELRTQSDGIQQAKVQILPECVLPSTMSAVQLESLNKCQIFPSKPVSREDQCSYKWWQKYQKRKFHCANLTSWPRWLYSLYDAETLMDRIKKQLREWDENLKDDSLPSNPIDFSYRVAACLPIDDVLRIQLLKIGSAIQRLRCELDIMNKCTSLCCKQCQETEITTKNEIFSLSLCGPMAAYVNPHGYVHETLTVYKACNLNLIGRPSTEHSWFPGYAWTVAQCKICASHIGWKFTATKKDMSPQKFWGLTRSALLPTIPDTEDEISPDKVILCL
Chain of Protein cereblon/Phospholipid hydroperoxide glutathione peroxidase GPX4 (P36969 whole entry): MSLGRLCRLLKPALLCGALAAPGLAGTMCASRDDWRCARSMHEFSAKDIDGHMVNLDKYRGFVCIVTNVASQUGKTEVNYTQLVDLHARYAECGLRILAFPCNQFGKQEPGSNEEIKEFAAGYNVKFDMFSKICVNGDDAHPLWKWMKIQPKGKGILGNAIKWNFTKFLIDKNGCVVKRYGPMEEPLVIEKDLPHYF

T1 sequence (P36969 whole entry, looked up): as the sequence (P36969 whole entry) above
T1 sequence (P40337 whole entry, looked up): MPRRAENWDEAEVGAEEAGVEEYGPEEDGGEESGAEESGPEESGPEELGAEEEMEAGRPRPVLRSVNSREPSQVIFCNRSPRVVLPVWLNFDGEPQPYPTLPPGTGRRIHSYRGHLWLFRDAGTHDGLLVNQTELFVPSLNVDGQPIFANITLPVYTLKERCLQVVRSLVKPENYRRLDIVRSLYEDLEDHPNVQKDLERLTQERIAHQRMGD
Chain of von Hippel-Lindau disease tumor suppressor/Phospholipid hydroperoxide glutathione peroxidase GPX4 (P40337 whole entry): as the sequence (P40337 whole entry, looked up) above
Chain of von Hippel-Lindau disease tumor suppressor/Phospholipid hydroperoxide glutathione peroxidase GPX4 (P36969 whole entry): as the sequence (P36969 whole entry) above

| Compound | IC50 (HT-1080 [1]) [nM] | other results |
| --- | --- | --- |
| Cc1onc(C(=O)N2CCN(C(c3ccc(Cl)cc3)c3ccc(Cl)cc3)CC2)c1[N+](=O)[O-] | 153 | – |
| Cc1ncsc1-c1ccc(CNC(=O)[C@@H]2C[C@@H](O)CN2C(=O)[C@@H](NC(=O)COCCOCCOCCOCCOc2ccc(C(c3ccc(Cl)cc3)N3CCN(C(=O)c4noc(C)c4[N+](=O)[O-])CC3)cc2)C(C)(C)C)cc1 (stereo not given in full) | 4730 | – |
| Cc1ncsc1-c1ccc(CNC(=O)[C@@H]2C[C@@H](O)CN2C(=O)[C@@H](NC(=O)CCCOc2ccc(C(c3ccc(Cl)cc3)N3CCN(C(=O)c4noc(C)c4[N+](=O)[O-])CC3)cc2)C(C)(C)C)cc1 (stereo not given in full) | – | inhibition (HT-1080 [1]): inactive |
| Cc1ncsc1-c1ccc(CNC(=O)[C@@H]2C[C@@H](O)CN2C(=O)[C@@H](NC(=O)CCCCCCCCCOc2ccc(C(c3ccc(Cl)cc3)N3CCN(C(=O)c4noc(C)c4[N+](=O)[O-])CC3)cc2)C(C)(C)C)cc1 (stereo not given in full) | 435 | Activity [2]: > 80%; Activity [3]: inactive; Activity [4]: 50%; Activity [5]: Dose-Dependent Effect; EC50 [6]: 135 nM; Activity [7]: Active; Emax [8]: 86%; Activity (HT-1080 [9]): Dose-Dependent Effect; Activity (HT-1080 [10]): inactive |
| O=C1CCC(N2C(=O)c3cccc(NCCOCCOCCOCCn4cc(COc5ccc(N(C(=O)CCl)C(C(=O)NCCc6ccccc6)c6cccs6)cc5Cl)nn4)c3C2=O)C(=O)N1 (stereo not given) | – | EC50 [11]: 200 nM |
| Cc1ncsc1-c1ccc(CNC(=O)[C@@H]2C[C@@H](O)CN2C(=O)[C@@H](NC(=O)CCCCCCCCOc2ccc(C(c3ccc(Cl)cc3)N3CCN(C(=O)c4noc(C)c4[N+](=O)[O-])CC3)cc2)C(C)(C)C)cc1 (stereo not given in full) | 767 | – |
| Cc1ncsc1-c1ccc(CNC(=O)[C@@H]2C[C@@H](O)CN2C(=O)[C@@H](NC(=O)CCCCCCCCCCCOc2ccc(C(c3ccc(Cl)cc3)N3CCN(C(=O)c4noc(C)c4[N+](=O)[O-])CC3)cc2)C(C)(C)C)cc1 (stereo not given in full) | 2350 | – |
| Cc1ncsc1-c1ccc(CNC(=O)[C@@H]2C[C@@H](O)CN2C(=O)[C@@H](NC(=O)COCCOCCOCCOc2ccc(C(c3ccc(Cl)cc3)N3CCN(C(=O)c4noc(C)c4[N+](=O)[O-])CC3)cc2)C(C)(C)C)cc1 (stereo not given in full) | 3240 | – |
| Cc1ncsc1-c1ccc(CNC(=O)[C@@H]2C[C@@H](O)CN2C(=O)[C@@H](NC(=O)CCCCCCCCCCOc2ccc(C(c3ccc(Cl)cc3)N3CCN(C(=O)c4noc(C)c4[N+](=O)[O-])CC3)cc2)C(C)(C)C)cc1 (stereo not given in full) | 889 | – |
| Cc1ncsc1-c1ccc([C@H](C)NC(=O)[C@@H]2C[C@@H](O)CN2C(=O)[C@@H](NC(=O)CCCCCCCCCOc2ccc(C(c3ccc(Cl)cc3)N3CCN(C(=O)c4noc(C)c4[N+](=O)[O-])CC3)cc2)C(C)(C)C)cc1 (stereo not given in full) | 1210 | – |

Further lines, with some results ahead:

| IC50 (HT-1080 [1]) [nM] | Compound | other results |
| --- | --- | --- |
| 1360 | Cc1ncsc1-c1ccc(CNC(=O)[C@@H]2C[C@@H](O)CN2C(=O)[C@@H](NC(=O)CCCCCCOc2ccc(C(c3ccc(Cl)cc3)N3CCN(C(=O)c4noc(C)c4[N+](=O)[O-])CC3)cc2)C(C)(C)C)cc1 (stereo not given in full) | – |
| 4760 | Cc1ncsc1-c1ccc(CNC(=O)[C@@H]2C[C@@H](O)CN2C(=O)[C@@H](NC(=O)CN2CCN(CC3CCN(C(=O)COc4ccc(C(c5ccc(Cl)cc5)N5CCN(C(=O)c6noc(C)c6[N+](=O)[O-])CC5)cc4)CC3)CC2)C(C)(C)C)cc1 (stereo not given in full) | – |
| 4450 | Cc1ncsc1-c1ccc(CNC(=O)[C@@H]2C[C@@H](O)CN2C(=O)[C@@H](NC(=O)C2CCN(CC3CCN(C(=O)COc4ccc(C(c5ccc(Cl)cc5)N5CCN(C(=O)c6noc(C)c6[N+](=O)[O-])CC5)cc4)CC3)CC2)C(C)(C)C)cc1 (stereo not given in full) | – |
| 2070 | Cc1ncsc1-c1ccc(CNC(=O)[C@@H]2C[C@@H](O)CN2C(=O)[C@@H](NC(=O)COCCOCCOc2ccc(C(c3ccc(Cl)cc3)N3CCN(C(=O)c4noc(C)c4[N+](=O)[O-])CC3)cc2)C(C)(C)C)cc1 (stereo not given in full) | – |
| 1680 | Cc1ncsc1-c1ccc(CNC(=O)[C@@H]2C[C@@H](O)CN2C(=O)[C@@H](NC(=O)CCCCCCCOc2ccc(C(c3ccc(Cl)cc3)N3CCN(C(=O)c4noc(C)c4[N+](=O)[O-])CC3)cc2)C(C)(C)C)cc1 (stereo not given in full) | – |
| 2140 | Cc1ncsc1-c1ccc(CNC(=O)[C@@H]2C[C@@H](O)CN2C(=O)[C@@H](NC(=O)COc2ccc(C(c3ccc(Cl)cc3)N3CCN(C(=O)c4noc(C)c4[N+](=O)[O-])CC3)cc2)C(C)(C)C)cc1 (stereo not given in full) | – |
| 2160 | Cc1ncsc1-c1ccc(CNC(=O)[C@@H]2C[C@@H](O)CN2C(=O)[C@@H](NC(=O)CCOc2ccc(C(c3ccc(Cl)cc3)N3CCN(C(=O)c4noc(C)c4[N+](=O)[O-])CC3)cc2)C(C)(C)C)cc1 (stereo not given in full) | – |
| 1540 | Cc1ncsc1-c1ccc(CNC(=O)[C@@H]2C[C@@H](O)CN2C(=O)[C@@H](NC(=O)CCCCOc2ccc(C(c3ccc(Cl)cc3)N3CCN(C(=O)c4noc(C)c4[N+](=O)[O-])CC3)cc2)C(C)(C)C)cc1 (stereo not given in full) | – |
| 2290 | Cc1ncsc1-c1ccc(CNC(=O)[C@@H]2C[C@@H](O)CN2C(=O)[C@@H](NC(=O)CCCCCOc2ccc(C(c3ccc(Cl)cc3)N3CCN(C(=O)c4noc(C)c4[N+](=O)[O-])CC3)cc2)C(C)(C)C)cc1 (stereo not given in full) | – |
| 1350 | Cc1ncsc1-c1ccc(CNC(=O)[C@@H]2C[C@@H](O)CN2C(=O)[C@@H](NC2CC3(CCN(C(=O)COc4ccc(C(c5ccc(Cl)cc5)N5CCN(C(=O)c6noc(C)c6[N+](=O)[O-])CC5)cc4)CC3)C2)C(C)(C)C)cc1 (stereo not given in full) | – |
| 1830 | Cc1ncsc1-c1ccc(CNC(=O)[C@@H]2C[C@@H](O)CN2C(=O)[C@@H](NC(=O)COCCOc2ccc(C(c3ccc(Cl)cc3)N3CCN(C(=O)c4noc(C)c4[N+](=O)[O-])CC3)cc2)C(C)(C)C)cc1 (stereo not given in full) | – |
